Laboratory results published in ChEMBL document CHEMBL3108694, “Development of novel dual binders as potent, selective, and orally bioavailable tankyrase inhibitors” (J Med Chem, 2013).
Converted amounts (≈) assume the structure as drawn.

Tests used:
[1] = Volume of distribution at steady state in rat at 0.5 mg/kg, iv; type: ADME, organism-based; set-up: dose 0.5 mg/kg, route intravenous; conditions: in vivo, read-out: Vdss
Summary of the method: (§1)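 Male rats received a single intravenous dose of 0.5 mg/kg. Mean clearance, steady-state volume of distribution and half-life were reported.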

[2] = AUC (0 to infinity) in CD-1 mouse at 30 mg/kg, po; type: ADME, organism-based; set-up: time infinity, dose 30 mg/kg, route oral; conditions: plasma
Summary of the method: (§2)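 Male CD-1 mice given a single oral dose of 30 mg/kg. Vehicle was 10% Pluronic F68, 30% HPBCD and 60% water, pH adjusted to 10.0 with NaOH for most compounds or to 2.5 with methanesulfonic acid for one. Mean plasma PK parameters were reported.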

Mus musculus [3] = assay: Ex vivo inhibition of TNKS in tumor of athymic nude mouse xenografted with human DLD1 cells assessed as inhibition of super-Topflash reporter gene transcription at 50 mg/kg, po qd administered for 3 days measured 24 hrs post last dose by dual-glo luciferase reporter gene assay relative to control; type: functional; conditions: DLD-1
Summary of the method: (§3)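 Athymic nude mice carried subcutaneous DLD-1 tumors engineered with a Wnt-responsive STF firefly luciferase and a constitutive Renilla luciferase. At about 250 mm³, mice were randomized (n = 4 per group) and dosed orally once daily for 3 days at 10 or 50 mg/kg, or with vehicle. Tumor axin2 was measured by MSD immunoassay. STF was read by Dual-Glo, firefly normalized to Renilla. Plasma was taken for exposure.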

[4] = Half life in rat at 0.5 mg/kg, iv; type: ADME, organism-based; set-up: dose 0.5 mg/kg, route intravenous; conditions: in vivo; summary of the method: as §1
[5] = (§4) Inhibition of TNKS in human SW480 cells assessed as degradation of total pool of beta-catenin after 40 to 48 hrs; type: cell-based
Summary of the method: (§5)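 SW480 cells were seeded at 10 000/well in MEMα with 10% HI FBS, GlutaMAX, pyruvate and 10 mM HEPES. They were treated with a 10-point, 3-fold dilution series at 0.1% final DMSO for 40–48 h at 37 °C, then lysed. Total β-catenin was measured by MSD sandwich immunoassay (polyclonal capture, SULFO-TAG mAb detection).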

[6] = Inhibition of TNKS in human DLD1 cells expressing APC mutant assessed as inhibition of super-Topflash reporter gene transcription after 40 to 48 hrs by dual-glo luciferase reporter gene assay; type: cell-based; conditions: DLD-1
Summary of the method: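 DLD-1 cells carried an 8× TCF-driven firefly luciferase and an EF1a-driven Renilla luciferase, and were seeded at 10 000/well in RPMI with 10% FBS without antibiotics. A 10-point, 3-fold dilution series starting at 10 μM was applied for 40–48 h at 37 °C. Firefly and Renilla activities were read with Dual-Glo reagents.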

Plasma = assay: Unbound plasma concentration in athymic nude mouse xenografted with human DLD1 cells at 50 mg/kg, po qd administered for 3 days measured 24 hrs post last dose; type: ADME, organism-based, DLD-1; set-up: dose 50 mg/kg, route oral; conditions: in vivo; summary of the method: as §3
Mus musculus [7] = assay: Ex vivo inhibition of TNKS in tumor of athymic nude mouse xenografted with human DLD1 cells assessed as inhibition of super-Topflash reporter gene transcription at 10 mg/kg, po qd administered for 3 days measured 24 hrs post last dose by dual-glo luciferase reporter gene assay relative to control; type: functional; conditions: DLD-1; summary of the method: as §3
[8] = Clearance in rat at 0.5 mg/kg, iv; type: ADME, organism-based; set-up: dose 0.5 mg/kg, route intravenous; conditions: in vivo; summary of the method: as §1
[9] = Tmax in CD-1 mouse at 30 mg/kg, po; type: ADME, organism-based; set-up: dose 30 mg/kg, route oral; conditions: in vivo; summary of the method: as §2
[10] = Oral bioavailability in rat at 2 mg/kg; type: ADME, organism-based; conditions: in vivo
[11] = Fraction unbound in mouse plasma at 5 uM after 5 hrs by equilibrium dialysis method; type: ADME, cell-free
Summary of the method: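 Mouse plasma was spiked to a final 5 μM and equilibrium-dialyzed against plasma water (ultrafiltrate) for 5 h at 37 °C in a CO2 incubator, using a rapid equilibrium dialysis device. Fraction unbound was determined in duplicate.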

[12] = Cmax in CD-1 mouse at 30 mg/kg, po; type: ADME, organism-based; set-up: dose 30 mg/kg, route oral; conditions: in vivo; summary of the method: as §2
[13] = Inhibition of TNKS in human SW480 cells assessed as accumulation of axin-2 into cytoplasmic foci after 24 hrs by Hoechst dye-based assay; conditions: SW480, 24 h
[14] = Half life in CD-1 mouse plasma at 1 uM by LC-MS/MS analysis; type: ADME, cell-free
Summary of the method: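 Lithium-heparinized CD-1 mouse plasma was spiked with 1 μM substrate and incubated at 37 °C for 3 h, sampling at 0, 0.167, 1, 2 and 3 h (n = 2). Samples underwent acetonitrile protein precipitation with tolbutamide as internal standard. Analysis was by reversed-phase UPLC-ESI-MS/MS in MRM mode.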

SW480 = assay: as §4; type: cell-based; conditions: dose or concentration not given here; summary of the method: as §5
[15] = target: T1, Poly [ADP-ribose] polymerase tankyrase-1 (Homo sapiens, UniProt O95271); assay: Inhibition of 6x-His-tagged TNKS1 (unknown origin) after 60 mins
T1 sequence (O95271 whole entry): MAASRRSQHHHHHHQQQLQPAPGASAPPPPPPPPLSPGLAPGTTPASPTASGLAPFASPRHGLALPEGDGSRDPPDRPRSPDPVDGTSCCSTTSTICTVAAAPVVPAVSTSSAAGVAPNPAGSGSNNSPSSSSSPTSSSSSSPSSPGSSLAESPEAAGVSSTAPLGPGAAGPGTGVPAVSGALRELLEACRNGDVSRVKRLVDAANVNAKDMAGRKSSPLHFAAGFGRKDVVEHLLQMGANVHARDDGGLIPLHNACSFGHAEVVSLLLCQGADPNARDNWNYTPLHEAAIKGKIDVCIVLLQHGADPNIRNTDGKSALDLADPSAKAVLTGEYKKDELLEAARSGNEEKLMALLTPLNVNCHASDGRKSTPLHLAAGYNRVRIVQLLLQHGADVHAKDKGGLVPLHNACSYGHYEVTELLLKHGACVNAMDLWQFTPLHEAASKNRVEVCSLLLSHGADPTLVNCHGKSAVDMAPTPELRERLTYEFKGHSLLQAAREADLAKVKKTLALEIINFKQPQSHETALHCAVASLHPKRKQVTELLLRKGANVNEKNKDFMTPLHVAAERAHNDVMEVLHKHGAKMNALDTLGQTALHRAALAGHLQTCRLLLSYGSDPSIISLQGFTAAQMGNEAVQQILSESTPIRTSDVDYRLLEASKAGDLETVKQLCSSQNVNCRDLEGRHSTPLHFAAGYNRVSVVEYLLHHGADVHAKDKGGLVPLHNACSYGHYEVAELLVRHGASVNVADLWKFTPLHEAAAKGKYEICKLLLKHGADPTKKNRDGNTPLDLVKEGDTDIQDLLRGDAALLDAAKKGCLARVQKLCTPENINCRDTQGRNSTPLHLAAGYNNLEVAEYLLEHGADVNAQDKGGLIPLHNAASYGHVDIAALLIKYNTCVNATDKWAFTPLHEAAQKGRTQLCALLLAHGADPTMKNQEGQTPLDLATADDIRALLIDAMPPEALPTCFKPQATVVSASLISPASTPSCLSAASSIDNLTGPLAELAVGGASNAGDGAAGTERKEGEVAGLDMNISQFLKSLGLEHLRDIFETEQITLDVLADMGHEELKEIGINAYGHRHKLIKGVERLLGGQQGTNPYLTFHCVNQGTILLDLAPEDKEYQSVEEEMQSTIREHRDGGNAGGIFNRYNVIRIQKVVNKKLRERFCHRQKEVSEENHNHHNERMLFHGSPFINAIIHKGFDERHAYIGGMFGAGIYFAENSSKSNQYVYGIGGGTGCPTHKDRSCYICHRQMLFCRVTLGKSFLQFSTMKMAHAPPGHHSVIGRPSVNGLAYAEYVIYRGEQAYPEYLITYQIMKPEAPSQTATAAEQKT

[16] = Solubility in fasted state simulated intestinal fluid at pH 6.8; type: ADME
[17] = Intrinsic clearance in rat liver microsomes at 1 uM after 30 mins; type: ADME; conditions: read-out: CLH
Summary of the method: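 Substrate depletion in rat liver microsomes: 0.25 mg protein/mL, 1 mM NADPH and 2 mM MgCl2 in 50 mM potassium phosphate, pH 7.4, prewarmed to 37 °C. Test compound was added to a final 1 μM, and parent loss was measured after 30 min at 37 °C.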

Rattus norvegicus [18] = assay: Clearance in rat at 5 mg/kg, iv; type: ADME, organism-based; set-up: dose 5 mg/kg, route intravenous; conditions: in vivo
Rattus norvegicus [19] = assay: AUC (infinity) in rat at 5 mg/kg, iv; type: ADME, organism-based, Plasma; set-up: time infinity, dose 5 mg/kg, route intravenous; conditions: in vivo
[20] = Volume of distribution at steady state in rat at 5 mg/kg, iv; type: ADME, organism-based; set-up: dose 5 mg/kg, route intravenous; conditions: in vivo, read-out: Vdss
[21] = Half life in rat at 5 mg/kg, iv; type: ADME, organism-based; set-up: dose 5 mg/kg, route intravenous; conditions: in vivo

| Vd [1] | AUC(0-inf) [2] | half-life [4] | IC50 [5] | IC50 [6] | Cp(f) (Plasma) | clearance [8] | Tmax [9] | bioavailability [10] | fraction unbound at 5 h, 5 µM [11] | Cmax [12] | EC50 [13] | half-life at 1 µM [14] | IC50 [15] | solubility [16] | SMILES | inhibition in vivo at 50 mg/kg (Mus musculus [3]) | inhibition in vivo at 10 mg/kg (Mus musculus [7]) | also measured |
| --- | --- | --- | --- | --- | --- | --- | --- | --- | --- | --- | --- | --- | --- | --- | --- | --- | --- | --- |
| 0.32 L/kg | 141 µM·h | 168 min | 1.9 nM | 0.3 nM | 9 nM | 2 mL/min/kg | 1.5 h | 21% | 0.006 | 24.2 µM | 4 nM |  |  |  | N#Cc1ccc(O[C@H]2CC[C@H](NC(=O)CCSc3nc4ccccc4c(=O)[nH]3)CC2)cc1 | 79% | 70% |  |
|  |  |  |  |  |  |  |  |  |  |  |  | > 1000 min | 400 nM |  | Cn1nc(-c2ccc(NC(=O)CCc3nc4ccccc4c(=O)[nH]3)cc2)c2ccccc21 |  |  | inhibition (SW480): > 50% |
| 0.7 L/kg | 49.5 µM·h | 108 min | 4 nM | 0.6 nM | 13 nM | 13.8 mL/min/kg | 0.58 h | 13% | 0.017 | 18.7 µM | 3.9 nM |  |  | 7 µg/mL (≈ 14.7 µM) | O=C(CCSc1nc2ccccc2c(=O)[nH]1)N[C@H]1CC[C@H](c2nnc(-c3ccccc3)o2)CC1 | 58% | 51% | microsomal CLint at 1 µM [17]: 57 µL/min/mg |
|  |  |  | 160 nM |  |  |  |  |  |  |  |  | 40 min | 10 nM | 6.6 µg/mL (≈ 14.9 µM) | COc1ccccc1NC(=O)c1ccc(NC(=O)CCc2nc3ccccc3c(=O)[nH]2)cc1 |  |  | CL (Rattus norvegicus [18]): 10.9 L/h/kg; AUC (Rattus norvegicus [19]): 0.11 µM·h; Vd [20]: 4.69 L/kg; half-life [21]: 22.2 min |
